Laboratory results reported in ChEMBL document CHEMBL3244032, “Synthesis and antiviral acticity of some phosphates of the broad-spectrum antiviral nucleoside, 1-beta-D-ribofuranosyl-1,2,4-triazole-3-carboxamide (ribavirin)” (J Med Chem, 1978).
Active and inactive are the calls of the source. The calls are words filed in the database; no cut-off is given here.

How the values were obtained:
[1] = test system: Human respirovirus 3; experiment: Antiviral activity against Parainfluenza virus type 3 infected in human KB cells assessed as inhibition of virus-induced cytopathic effect at 1 to 1000 ug/ml after 72 hrs; assay type: functional, organism-based
How it was run: (§1)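 KB cell monolayers (24 h old) infected with 320 cell culture 50% infectious doses/mL of virus; compound added 15 min after infection at 1000 to 1 μg/mL. Plates incubated 72 h at 37 °C and scored for inhibition of viral CPE. Activity was expressed as a virus rating that accounts for cytotoxicity and CPE in treated versus untreated cells. VR 0.5 or above was taken as definite activity.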

[2] = test system: Vaccinia virus; experiment: Antiviral activity against Vaccinia virus infected in human KB cells assessed as inhibition of virus-induced cytopathic effect at 1 to 1000 ug/ml after 72 hrs; assay type: functional, organism-based; conditions: Orthopoxvirus vaccinia
[3] = test system: KB; experiment: Antiviral activity against Rhinovirus type 13 infected in human KB cells assessed as inhibition of virus-induced cytopathic effect at 1 to 1000 ug/ml after 72 hrs; assay type: functional, cell-based; conditions: Human rhinovirus A13; how it was run: as §1
[4] = test system: Human alphaherpesvirus 1; experiment: Antiviral activity against HSV1 infected in human KB cells assessed as inhibition of virus-induced cytopathic effect at 1 to 1000 ug/ml after 72 hrs; assay type: functional, organism-based; how it was run: as §1
[5] = test system: KB; experiment: Antiviral activity against Adenovirus type 3 infected in human KB cells assessed as inhibition of virus-induced cytopathic effect at 1 to 1000 ug/ml after 72 hrs; assay type: functional, cell-based; conditions: Human adenovirus 3; how it was run: as §1
[6] = test system: Murine hepatitis virus; experiment: Antiviral activity against Murine hepatitis virus Friend-Braunsteiner infected in ip dosed Swiss mouse assessed as most effective dose administered bid for 8 days; assay type: functional
How it was run: (§2)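 Swiss mice, 16-18 g, inoculated ip with a 95% lethal dose of virus. Dosed ip twice daily for 8 days, beginning 2 h before inoculation, at 18.8, 37.5 or 75 mg/kg/day; controls got saline. Survivors counted on day 21; survival compared by χ² analysis. Mean survival time is from deaths on or before day 21, compared by t test.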

[7] = test system: Mus musculus; experiment: Toxicity in Swiss mouse infected with Murine hepatitis virus Friend-Braunsteiner assessed as survival at 75 mg/kg/day, ip bid administered for 8 days started at 2 hrs prior to infection; assay type: organism-based; set-up: route intraperitoneal; conditions: in vivo
[8] = test system: Influenza B virus; experiment: Antiviral activity against Influenza B virus Lee infected in Swiss mouse assessed as survival at 75 mg/kg/day, ip bid administered for 9 days relative to control; assay type: functional, organism-based
How it was run: (§3)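 Swiss mice, 14-16 g, given virus intranasally at a dose lethal to 95%. Dosed intraperitoneally twice daily for 9 days, starting 4 h before infection; controls got saline. Survivors counted on day 21 postinfection; survival compared by χ² analysis. Mean survival time is from animals dying on or before day 21 and was compared by t test.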

[9] = test system: Influenza A virus; experiment: Antiviral activity against Influenza A2 virus Japan 305 infected in Swiss mouse assessed as mean survival time at 75 mg/kg/day, po bid administered for 9 days (reference value: 9 days); assay type: functional
[10] = test system: Influenza A virus; experiment: Antiviral activity against Influenza A2 virus Japan 305 infected in Swiss mouse assessed as survival at 75 mg/kg/day, po bid administered for 9 days relative to control; assay type: functional, organism-based
[11] = test system: Murine hepatitis virus; experiment: Antiviral activity against Murine hepatitis virus Friend-Braunsteiner infected in Swiss mouse assessed as survival at 18.8 to 75 mg/kg/day, ip bid administered for 8 days relative to control; assay type: functional, organism-based
How it was run: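 Swiss mice of 16-18 g were inoculated ip with a 95% lethal dose of virus. Treatment was given ip twice daily for 8 days, starting 2 h before inoculation, at 75, 37.5 or 18.8 mg/kg/day; placebo controls received saline. Survivors were counted on day 21 postinfection and compared by χ² analysis. Mean survival time covered animals dying by day 21 and was compared by t test. Uninfected toxicity controls were included.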

[12] = test system: Murine hepatitis virus; experiment: Antiviral activity against Murine hepatitis virus Friend-Braunsteiner infected in Swiss mouse assessed as mean survival time at 75 mg/kg/day, ip bid administered for 8 days (reference value: 5.2 days); assay type: functional; conditions: route intraperitoneal; how it was run: as §2
[13] = test system: Murine hepatitis virus; experiment: Antiviral activity against Murine hepatitis virus Friend-Braunsteiner infected in Swiss mouse assessed as mean survival time at 37.5 mg/kg/day, ip bid administered for 8 days (reference value: 5.2 days); assay type: functional; conditions: route intraperitoneal; how it was run: as §2
[14] = test system: Mus musculus; experiment: Toxicity in Swiss mouse infected with Murine hepatitis virus Friend-Braunsteiner assessed as survival at 18.8 mg/kg/day, ip bid administered for 8 days started at 2 hrs prior to infection; assay type: organism-based; set-up: route intraperitoneal; conditions: in vivo
[15] = test system: Murine hepatitis virus; experiment: Antiviral activity against Murine hepatitis virus Friend-Braunsteiner infected in Swiss mouse assessed as mean survival time at 18.8 mg/kg/day, ip bid administered for 8 days (reference value: 5.2 days); assay type: functional; conditions: route intraperitoneal; how it was run: as §2
[16] = Toxicity in Swiss mouse; assay type: organism-based; conditions: in vivo
[17] = test system: Mus musculus; experiment: Toxicity in Swiss mouse infected with Influenza B virus Lee assessed as survival at 75 mg/kg/day, ip bid administered for 9 days started at 4 hrs prior to infection; assay type: organism-based; set-up: route intraperitoneal; conditions: in vivo
[18] = test system: Mus musculus; experiment: Toxicity in Swiss mouse infected with Murine hepatitis virus Friend-Braunsteiner assessed as survival at 37.5 mg/kg/day, ip bid administered for 8 days started at 2 hrs prior to infection; assay type: organism-based; set-up: route intraperitoneal; conditions: in vivo
[19] = test system: Influenza B virus; experiment: Antiviral activity against Influenza B virus Lee infected in Swiss mouse assessed as mean survival time at 75 mg/kg/day, ip bid administered for 9 days (reference value: 11.2 days); assay type: functional; conditions: route intraperitoneal; how it was run: as §3
[20] = test system: Mus musculus; experiment: Toxicity in Swiss mouse infected with Influenza A2 virus Japan 305 assessed as survival at 75 mg/kg/day, po bid administered for 9 days started at 4 hrs prior to infection; assay type: organism-based; set-up: route oral; conditions: in vivo

Row | Structure (SMILES) | Activity [1] | Activity [2] | Activity [3] | Activity [4] | Activity [5] | Activity [6] | Activity [7] | Activity [8] | MSD [9] | Activity [10] | Activity [11] | MSD [12] | MSD [13] | Activity [14] | MSD [15] | MTD [16] | Activity [17] | Activity [18] | MSD [19] | Activity [20]
1 | NC(=O)c1ncn([C@@H]2O[C@@H]3COP(=O)(O)O[C@H]3[C@H]2O)n1 | Active | Active | Active | Active | inactive | – | – | – | – | – | – | – | – | – | – | – | – | – | – | –
2 | NC(=O)c1ncn([C@@H]2O[C@H](CO)[C@@H](O)[C@H]2O)n1 | Active | Active | Active | Active | Active | – | – | – | – | – | – | – | – | – | – | – | – | – | – | –
3 | NC(=O)c1ncn([C@@H]2O[C@H](CO)[C@H]3OP(=O)(O)O[C@H]32)n1 | Active | Active | Active | Active | inactive | – | – | – | – | – | – | – | – | – | – | – | – | – | – | –
4 | NC(=O)c1ncn([C@@H]2O[C@H](COP(=O)(O)OP(=O)(O)O)[C@@H](O)[C@H]2O)n1 | Active | Active | Active | Active | inactive | – | – | – | – | – | – | – | – | – | – | – | – | – | – | –
5 | NC(=O)c1ncn([C@@H]2O[C@H](COP(=O)([O-])[O-])[C@@H](O)[C@H]2O)n1.[Li+].[Li+] | Active | Active | Active | Active | inactive | 37.5 mg/kg/day | Non-toxic | Active | 7.6 days | Active | Active | 6.1 days | 6 days | Non-toxic | 5.3 days | 150 mg/kg/day | Non-toxic | Non-toxic | 13.3 days | Non-toxic
6 | NC(=O)c1ncn([C@@H]2O[C@H](COP(=O)(O)OP(=O)(O)OP(=O)(O)O)[C@@H](O)[C@H]2O)n1 | Active | Active | Active | Active | inactive | – | – | – | – | – | – | – | – | – | – | – | – | – | – | –
